Each structure is given as a SMILES string. Square brackets hold non-standard residues; d marks the D form. Peptide text beside a SMILES is read from it. Tic = O=C(O)[C@@H]1Cc2ccccc2CN1

The test system of one assay is Platelet. Briefly: Inhibition of platelet-activating factor-induced platelet aggregation in pig blood. It is filed as functional, cell-based. To be noted: Sus scrofa. The method in brief:
(§1)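 Pig blood was spun at 1000g for 10 min to give PRP and at 1500g for 10 min to give PPP. PRP was adjusted to 2 × 10^8 platelets/ml with autologous PPP. The sample was preincubated with test agent or NS. Agonist final concentrations, each in NS: ADP 10 µM, AA 350 µM, PAF 0.1 µM, thrombin 0.1 U/ml. Optical aggregometry ran 5 min at 37 °C. Peak height gave maximal aggregation; % inhibition versus NS gave IC50.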
One may read the IC50 as the point on the concentration scale where inhibition reaches its midpoint. The low end stands for inhibition by little substance, the high end for a need for much substance. For the compound `O=C(O)[C@@H]1Cc2c([nH]c3ccccc23)CN1` [CYCLOMETHYLTRYPTOPHAN], the IC50 was determined as 3180 nM.

`NCCCC[C@H](N)C(=O)N1Cc2ccccc2C[C@H]1C(=O)O` (H-Lys-[Tic]-OH) registered an IC50 of 472 nM.

Regarding `CC[C@H](C)[C@H](N)C(=O)N1Cc2ccccc2C[C@H]1C(=O)O` (H-Ile-[Tic]-OH), the IC50 is 831 nM.

With `N[C@@H](CC(=O)O)C(=O)N1Cc2ccccc2C[C@H]1C(=O)O` (H-Asp-[Tic]-OH), the IC50 came out at 383 nM.

Turning to `C[C@H](N)C(=O)N1Cc2ccccc2C[C@H]1C(=O)O` (H-Ala-[Tic]-OH), the IC50 stood at 945 nM.

`NC(=O)C[C@H](N)C(=O)N1Cc2ccccc2C[C@H]1C(=O)O` (H-Asn-[Tic]-OH) showed an IC50 of 360 nM.

As to `N[C@@H](CO)C(=O)N1Cc2ccccc2C[C@H]1C(=O)O` (H-Ser-[Tic]-OH), half-maximal inhibition (IC50) required 267 nM.

For `N=C(N)NCCC[C@H](N)C(=O)N1Cc2ccccc2C[C@H]1C(=O)O` (H-Arg-[Tic]-OH), the IC50 is 517 nM.

Regarding `NC(=O)CC[C@H](N)C(=O)N1Cc2ccccc2C[C@H]1C(=O)O` (H-Gln-[Tic]-OH), the IC50 stood at 392 nM.

Turning to `NCC(=O)N1Cc2ccccc2C[C@H]1C(=O)O` (H-Gly-[Tic]-OH), the IC50 stood at 875 nM.

In another assay the test system is Platelet. In words: Inhibition of adenosine diphosphate-induced platelet aggregation in pig blood. Type of assay: functional, cell-based. To be noted: Sus scrofa. The essentials:
as §1
For the compound `O=C(O)[C@@H]1Cc2c([nH]c3ccccc23)CN1` [CYCLOMETHYLTRYPTOPHAN], half-maximal inhibition (IC50) was put at 3320 nM.

In the case of `NCCCC[C@H](N)C(=O)N1Cc2ccccc2C[C@H]1C(=O)O` (H-Lys-[Tic]-OH), inhibition was half-maximal at 323 nM (IC50).

Compound `CC[C@H](C)[C@H](N)C(=O)N1Cc2ccccc2C[C@H]1C(=O)O` (H-Ile-[Tic]-OH) displayed an IC50 of 315 nM.

For `N[C@@H](CC(=O)O)C(=O)N1Cc2ccccc2C[C@H]1C(=O)O` (H-Asp-[Tic]-OH), it took 345 nM to reach half-maximal inhibition (IC50).

For the compound `C[C@H](N)C(=O)N1Cc2ccccc2C[C@H]1C(=O)O` (H-Ala-[Tic]-OH), half-maximal inhibition (IC50) was put at 651 nM.

As for `NC(=O)C[C@H](N)C(=O)N1Cc2ccccc2C[C@H]1C(=O)O` (H-Asn-[Tic]-OH), it took 534 nM to reach half-maximal inhibition (IC50). The IC50 values of the last two compounds are within 1.5-fold of each other.

`N[C@@H](CO)C(=O)N1Cc2ccccc2C[C@H]1C(=O)O` (H-Ser-[Tic]-OH): it took 103 nM to reach half-maximal inhibition (IC50). Against the preceding compound, the IC50 is about 5.2-fold lower.

The compound `N=C(N)NCCC[C@H](N)C(=O)N1Cc2ccccc2C[C@H]1C(=O)O` (H-Arg-[Tic]-OH) returned an IC50 of 210 nM. Against the preceding compound, the IC50 is about 2-fold higher.

Turning to `NC(=O)CC[C@H](N)C(=O)N1Cc2ccccc2C[C@H]1C(=O)O` (H-Gln-[Tic]-OH), inhibition was half-maximal at 302 nM (IC50).

As for `NCC(=O)N1Cc2ccccc2C[C@H]1C(=O)O` (H-Gly-[Tic]-OH), half-maximal inhibition (IC50) required 365 nM.

Another assay deals with Rattus norvegicus. Briefly: Antithrombotic activity in Wistar rat assessed as wet thrombus weight at 500 nmol/kg. It is filed as functional.
Conditions: not given
The method in brief:
(§2)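 Dose series (5 µmol/kg, 500 nmol/kg, 50 nmol/kg, 5 nmol/kg) given by intravenous injection to male Wistar rats (250–300 g) in an arteriovenous cannula model containing a weighed 6 cm thread. Anesthesia was pentobarbital sodium (80.0 mg/kg ip) with NS vehicle. Wet thrombus weight is given as mean ± SD, n = 12.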
On to `N[C@@H](CO)C(=O)N1Cc2ccccc2C[C@H]1C(=O)O` (H-Ser-[Tic]-OH), for which the Activity came to 18.31 mg.

A further assay concerns Platelet. Briefly: Inhibition of thrombin-induced platelet aggregation in pig blood. Type of assay: functional, cell-based. To be noted: Sus scrofa. The essentials: as §1
`O=C(O)[C@@H]1Cc2c([nH]c3ccccc23)CN1` [CYCLOMETHYLTRYPTOPHAN] yielded a 50% inhibitory concentration (IC50) of 3290 nM. In other words, the single-digit micromolar range.

Take `NCCCC[C@H](N)C(=O)N1Cc2ccccc2C[C@H]1C(=O)O` (H-Lys-[Tic]-OH): it took 829 nM to reach half-maximal inhibition (IC50).

`CC[C@H](C)[C@H](N)C(=O)N1Cc2ccccc2C[C@H]1C(=O)O` (H-Ile-[Tic]-OH) came in with an IC50 of 674 nM.

`N[C@@H](CC(=O)O)C(=O)N1Cc2ccccc2C[C@H]1C(=O)O` (H-Asp-[Tic]-OH) yielded an IC50 of 902 nM.

As for `C[C@H](N)C(=O)N1Cc2ccccc2C[C@H]1C(=O)O` (H-Ala-[Tic]-OH), the IC50 worked out at 741 nM.

`NC(=O)C[C@H](N)C(=O)N1Cc2ccccc2C[C@H]1C(=O)O` (H-Asn-[Tic]-OH) had an IC50 of 495 nM.

Consider `N[C@@H](CO)C(=O)N1Cc2ccccc2C[C@H]1C(=O)O` (H-Ser-[Tic]-OH), for which it took 498 nM to reach half-maximal inhibition (IC50).

`N=C(N)NCCC[C@H](N)C(=O)N1Cc2ccccc2C[C@H]1C(=O)O` (H-Arg-[Tic]-OH) returned an IC50 of 565 nM.

For the compound `NC(=O)CC[C@H](N)C(=O)N1Cc2ccccc2C[C@H]1C(=O)O` (H-Gln-[Tic]-OH), the IC50 worked out at 555 nM.

In the case of `NCC(=O)N1Cc2ccccc2C[C@H]1C(=O)O` (H-Gly-[Tic]-OH), the midpoint of inhibition, the IC50, lay at 761 nM.

The next assay relates to Platelet. In words: Inhibition of arachidonic acid-induced platelet aggregation in pig blood. Type of assay: functional, cell-based. To be noted: Sus scrofa. The method in brief: as §1
Compound `O=C(O)[C@@H]1Cc2c([nH]c3ccccc23)CN1` [CYCLOMETHYLTRYPTOPHAN] showed an IC50 of 3430 nM.

Compound `NCCCC[C@H](N)C(=O)N1Cc2ccccc2C[C@H]1C(=O)O` (H-Lys-[Tic]-OH) had an IC50 of 344 nM.

The compound `CC[C@H](C)[C@H](N)C(=O)N1Cc2ccccc2C[C@H]1C(=O)O` (H-Ile-[Tic]-OH) came in with an IC50 of 465 nM.

In the case of `N[C@@H](CC(=O)O)C(=O)N1Cc2ccccc2C[C@H]1C(=O)O` (H-Asp-[Tic]-OH), inhibition was half-maximal at 369 nM (IC50). The IC50 values of the last two compounds are within 1.5-fold of each other.

`C[C@H](N)C(=O)N1Cc2ccccc2C[C@H]1C(=O)O` (H-Ala-[Tic]-OH) returned an IC50 of 440 nM.

`NC(=O)C[C@H](N)C(=O)N1Cc2ccccc2C[C@H]1C(=O)O` (H-Asn-[Tic]-OH) registered an IC50 of 407 nM.

As for `N[C@@H](CO)C(=O)N1Cc2ccccc2C[C@H]1C(=O)O` (H-Ser-[Tic]-OH), the IC50 was 215 nM.

On to `N=C(N)NCCC[C@H](N)C(=O)N1Cc2ccccc2C[C@H]1C(=O)O` (H-Arg-[Tic]-OH), for which 217 nM corresponded to half-maximal inhibition (IC50).

`NC(=O)CC[C@H](N)C(=O)N1Cc2ccccc2C[C@H]1C(=O)O` (H-Gln-[Tic]-OH) came in with an IC50 of 351 nM.

`NCC(=O)N1Cc2ccccc2C[C@H]1C(=O)O` (H-Gly-[Tic]-OH) came in with an IC50 of 423 nM.

The next assay deals with Rattus norvegicus. Briefly: Antithrombotic activity in Wistar rat assessed as wet thrombus weight at 5 nmol/kg.
Conditions: not given
It is filed as functional. The method in brief: as §2
In the case of `N[C@@H](CO)C(=O)N1Cc2ccccc2C[C@H]1C(=O)O` (H-Ser-[Tic]-OH), the Activity amounted to 28.58 mg.

Another assay concerns Rattus norvegicus. Briefly: Antithrombotic activity in Wistar rat assessed as wet thrombus weight at 50 nmol/kg. Type of assay: functional.
Conditions: not given
The essentials: as §2
For `N[C@@H](CO)C(=O)N1Cc2ccccc2C[C@H]1C(=O)O` (H-Ser-[Tic]-OH), the Activity is 22.54 mg.

The subject of a further assay is Rattus norvegicus. In words: Antithrombotic activity in Wistar rat assessed as wet thrombus weight at 110 x 5 umol/kg. It is filed as functional.
Conditions: not given
The method in brief:
(§3)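 Male Wistar rats (250–300 g) got the test agent orally, dissolved in NS and kept on ice; NS served as vehicle. After 45 min, rats were anesthetized with pentobarbital sodium (80.0 mg/kg ip). An extracorporeal carotid artery–jugular vein polyethylene cannula holding a weighed 6 cm thread was placed, and the wet thrombus weight on the thread was recorded.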
`CC(=O)Oc1ccccc1C(=O)O` [ASPIRIN]: the Activity was found to be 13.22 mg.

The next assay relates to Rattus norvegicus. In words: Antithrombotic activity in Wistar rat assessed as wet thrombus weight at 22 x 5 umol/kg.
Conditions: not given
It is filed as functional. The method in brief:
as §3
As to `CC(=O)Oc1ccccc1C(=O)O` [ASPIRIN], the Activity is 27.6 mg.

In another assay the test system is Rattus norvegicus. In words: Antithrombotic activity in Wistar rat assessed as wet thrombus weight at 5 umol/kg. It is filed as functional.
Conditions: not given
The essentials:
as §3
On to `NCCCC[C@H](N)C(=O)N1Cc2ccccc2C[C@H]1C(=O)O` (H-Lys-[Tic]-OH), for which the Activity came to 21.31 mg.

For the compound `CC[C@H](C)[C@H](N)C(=O)N1Cc2ccccc2C[C@H]1C(=O)O` (H-Ile-[Tic]-OH), the Activity is reported as 21.14 mg.

On to `N[C@@H](CC(=O)O)C(=O)N1Cc2ccccc2C[C@H]1C(=O)O` (H-Asp-[Tic]-OH), for which the Activity is listed as 20.3 mg.

On to `C[C@H](N)C(=O)N1Cc2ccccc2C[C@H]1C(=O)O` (H-Ala-[Tic]-OH), for which the Activity came to 20.3 mg.

With `NC(=O)C[C@H](N)C(=O)N1Cc2ccccc2C[C@H]1C(=O)O` (H-Asn-[Tic]-OH), the Activity stood at 22.66 mg.

With `N[C@@H](CO)C(=O)N1Cc2ccccc2C[C@H]1C(=O)O` (H-Ser-[Tic]-OH), the Activity was 18 mg.

Take `N=C(N)NCCC[C@H](N)C(=O)N1Cc2ccccc2C[C@H]1C(=O)O` (H-Arg-[Tic]-OH): the Activity stood at 20.06 mg.

As to `NC(=O)CC[C@H](N)C(=O)N1Cc2ccccc2C[C@H]1C(=O)O` (H-Gln-[Tic]-OH), the Activity was determined as 21.3 mg.

As to `NCC(=O)N1Cc2ccccc2C[C@H]1C(=O)O` (H-Gly-[Tic]-OH), the Activity is listed as 21.17 mg.
